# Test results from PubChem BioAssay.
# Calls of active or inactive are those of the source.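 How the source made its calls, unless noted: active means viability at or below 10% of carrier control in both of two separate runs; inconclusive means viability at or below 10% in only one of the two runs; inactive means the rest.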
# Columns and labels:
# [1] = Her2 expression decrease, cell viability multiplex – SKBR3 breast tumor cells, AlphaScreen, ATP viability, primary screen (AID 461;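 active means Her2 level under about 52% in both replicate screens, with viability over 70% of control, limit read from the data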;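 on Her2 level: lower value means less Her2 protein in the cells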;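 on viability: percent of carrier control wells set as 100% viability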); conditions: SKBR3 Her2 protein level, 18-24 h, measured here: SKBR3 viability, ATP luminescence, at 10 µM
# [2] = molecular target: Receptor tyrosine-protein kinase erbB-2 (Homo sapiens) (UniProt P04626); experiment: as above; conditions: 18-24 h, at 10 µM, stronger effect = lower value
# Receptor tyrosine-protein kinase erbB-2 (Homo sapiens), sequence (P04626 whole entry, looked up): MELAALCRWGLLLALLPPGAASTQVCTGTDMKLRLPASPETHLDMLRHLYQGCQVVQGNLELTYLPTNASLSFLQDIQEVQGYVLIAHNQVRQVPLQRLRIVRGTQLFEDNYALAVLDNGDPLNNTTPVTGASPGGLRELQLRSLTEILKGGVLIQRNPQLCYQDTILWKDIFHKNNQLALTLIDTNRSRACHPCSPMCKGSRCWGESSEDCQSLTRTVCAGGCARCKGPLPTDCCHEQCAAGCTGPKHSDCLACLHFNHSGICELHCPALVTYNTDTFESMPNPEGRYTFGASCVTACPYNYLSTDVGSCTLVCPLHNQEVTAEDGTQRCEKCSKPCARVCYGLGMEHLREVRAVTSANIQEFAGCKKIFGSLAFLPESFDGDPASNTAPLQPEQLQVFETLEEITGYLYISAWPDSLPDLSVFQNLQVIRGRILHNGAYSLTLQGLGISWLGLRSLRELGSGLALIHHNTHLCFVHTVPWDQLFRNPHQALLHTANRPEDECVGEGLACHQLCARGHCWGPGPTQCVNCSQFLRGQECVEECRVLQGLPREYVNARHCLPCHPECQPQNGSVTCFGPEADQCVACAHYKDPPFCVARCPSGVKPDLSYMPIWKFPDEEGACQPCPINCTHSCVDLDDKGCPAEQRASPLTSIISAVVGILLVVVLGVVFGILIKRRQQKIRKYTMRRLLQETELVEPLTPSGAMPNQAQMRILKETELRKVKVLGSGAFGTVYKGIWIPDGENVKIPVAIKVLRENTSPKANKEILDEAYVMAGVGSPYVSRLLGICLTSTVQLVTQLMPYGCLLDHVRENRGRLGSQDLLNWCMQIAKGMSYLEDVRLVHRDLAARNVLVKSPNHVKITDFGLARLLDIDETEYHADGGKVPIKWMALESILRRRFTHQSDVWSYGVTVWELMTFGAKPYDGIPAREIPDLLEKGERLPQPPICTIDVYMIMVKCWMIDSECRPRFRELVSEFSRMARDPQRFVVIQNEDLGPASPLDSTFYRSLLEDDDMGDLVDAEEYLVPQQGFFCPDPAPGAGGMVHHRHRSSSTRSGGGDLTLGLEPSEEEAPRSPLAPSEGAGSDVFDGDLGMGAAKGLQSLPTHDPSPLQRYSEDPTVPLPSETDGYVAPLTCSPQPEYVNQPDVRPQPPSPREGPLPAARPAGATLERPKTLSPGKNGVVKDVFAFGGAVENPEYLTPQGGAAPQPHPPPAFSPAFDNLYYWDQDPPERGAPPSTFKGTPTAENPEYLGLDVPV
# [3] = reduced viability of SK-BR-3 breast cancer cells – cell-based, 24 h, human, pilot screen (AID 572); conditions: SK-BR-3 viability, CellTiter-Glo luminescence, at 10 µM, stronger effect = lower value;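 further: compound exposure lasted between 18 and 24 h rather than exactly 24 h; 100% = carrier-treated control wells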
# [4] = HUVEC growth inhibition – cell-based, human, primary screen (AID 575;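 active means viability at or below 30% in both replicate assays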;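 further: 100% = median of untreated cell wells with 0.1% DMSO on each plate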); conditions: HUVEC proliferation, CellTiter-Glo luminescence, 72 h; at 10 µM; stronger effect = lower value
# Outline: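 Assay system: primary human umbilical vein endothelial cells / Buffer or medium: endothelial basal medium with 2% FBS plus growth supplements / Compound dosing: one dose, 10 µM final, 0.1% DMSO / Timing: 72 h treatment at 37 °C / Signal: CTG luminescence / Benchmarks: 32 DMSO-only cell-control wells (high), 32 MePR drug-control wells (low) per plate / Plate: collagen-coated 384-well format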
# [5] = H69AR cell proliferation blockers – human, duplicate replicates, primary screen (AID 580;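 active means viability at or under a set limit in both replicates, limit being median viability minus 3 SD, cut at about 48% in these data, passing the limit was not always enough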;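 further: 100% = mean luminescence of untreated wells and 0% = no signal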); conditions: H69AR lung tumor cells viability, ATP luminescence, 72 h; at 10 µM; stronger effect = lower value
# [6] = MRP1 drug-resistance reversers in H69AR cells – cell-based, doxorubicin co-treatment, pilot screen (AID 601;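 active means viability loss from added drug above about 55%, and viability with drug at most 40%, in both replicates, limit read from the data, passing the limit was not always enough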); conditions: CellTiter-Glo, 72 h, at 10 µM; for differential viability (reversal): stronger effect = higher value
# [7] = yeast transport mutant growth inhibition pilot in 384-well plates, post-Golgi transport modulator project (AID 636; in the data active means inhibition above about 31%); conditions: absorbance 615 nm, about 18 h, stronger effect = higher value
# [8] = growth suppression of yeast trafficking mutant, preliminary HTS, modulators of trafficking downstream of Golgi apparatus project, 1536-format plate, OD 615 nm (AID 637; in the data active means inhibition above about 30%); conditions: yeast transport mutant growth, absorbance 615 nm, 18 h; stronger effect = higher value
# [9] = H69AR cells + 2 uM doxorubicin, measured here: viability with 2 uM doxorubicin, stronger effect = lower value
# [10] = H69AR cells, compound alone cytotoxicity
SMILES,viability [1],Her2 level [2],viability [3],viability [4],viability [5],differential viability (reversal) ([6]; H69AR cells + 2 uM doxorubicin),"viability [6, 9]","viability [6, 10]",inhibition [7],inhibition [8]
O=C(NCN1CCCCC1)c1cnccn1,95.5%,86% (inactive),95.5% (inactive),103% (inactive),89.9% (inactive),-16.5% (inactive),106%,89.9%,-2.47% (inactive),-1.15% (inactive)
COc1cccc(OCc2nc3ccccc3[nH]2)c1,86.5%,110% (inactive),86.5% (inactive),101% (inactive),95.8% (inactive),7.5% (inactive),88.3%,95.8%,-0.51% (inactive),-5% (inactive)
c1ccc(-n2cnc3cc(NCc4ccccn4)ccc32)cc1,109%,90.5% (inactive),109% (inactive),102% (inactive),86.4% (inactive),2.47% (inactive),84%,86.4%,-5.27% (inactive),2.7% (inactive)
COc1ccc(Cl)cc1C(=O)n1nc(C)cc1C,104%,112% (inactive),104% (inactive),93% (inactive),94.6% (inactive),1.56% (inactive),93%,94.6%,2.43% (inactive),9.17% (inactive)
COc1ccc(NC(=O)C(C)Oc2ccc(/C(C)=N\O)cc2)cc1 (stereo not given),122%,92% (inactive),122% (inactive),91.9% (inactive),90.4% (inactive),7.12% (inactive),83.3%,90.4%,-7.33% (inactive),-0.32% (inactive)
COc1ccc(Cc2nn3c(-c4cc(OC)c(OC)c(OC)c4)nnc3s2)cc1,95%,76.5% (inactive),95% (inactive),102% (inactive),81.6% (inactive),11.7% (inactive),69.9%,81.6%,-6.08% (inactive),5.17% (inactive)
Cn1c2c(c(=O)n(C)c1=O)CN(CCCN1CCOCC1)CN2,100%,86.5% (inactive),100% (inactive),106% (inactive),108% (inactive),7.39% (inactive),101%,108%,-5.26% (inactive),-5.27% (inactive)
O=c1c2[nH]c3ccccc3c2ncn1CCCn1ccnc1,92%,77.5% (inactive),92% (inactive),93.7% (inactive),96.8% (inactive),1.08% (inactive),95.7%,96.8%,-3.77% (inactive),-0.83% (inactive)
CCOC(=O)c1ccc(NC(=O)CCc2c(C)nc3ncnn3c2C)cc1,88%,95.5% (inactive),88% (inactive),107% (inactive),92.7% (inactive),-9.71% (inactive),102%,92.7%,1.37% (inactive),-5.56% (inactive)
COc1ccc(-c2cc(O)cc(O)c2)cc1,108%,89.5% (inactive),108% (inactive),71.7% (inactive),87.6% (inactive),7.77% (inactive),79.9%,87.6%,-8.24% (inactive),4.26% (inactive)
Cc1c(C(=O)O)oc2ccc(S(=O)(=O)NCc3ccccc3)cc12,105%,113% (inactive),105% (inactive),113% (inactive),106% (inactive),0.815% (inactive),105%,106%,-3.42% (inactive),-6.51% (inactive)
COc1ccc(N=c2scc(-c3ccc(S(=O)(=O)N4CCOCC4)cc3)n2CCCO)cc1,85.5%,80.5% (inactive),85.5% (inactive),96.4% (inactive),72.8% (inactive),37.2% (inactive),35.6%,72.8%,1.67% (inactive),-8.5% (inactive)
O=C(CSc1nnc(-c2ccccc2F)o1)OCc1ccccc1,83.5%,88.5% (inactive),83.5% (inactive),102% (inactive),102% (inactive),17.8% (inactive),84.3%,102%,-5.68% (inactive),2.95% (inactive)
COc1ccccc1NC(=O)NC1(C(=O)N2CCC(O)CC2)CCCCC1,103%,97% (inactive),103% (inactive),99.2% (inactive),114% (inactive),4.86% (inactive),109%,114%,-3.9% (inactive),-4.13% (inactive)
CCOC(=O)N1CCC(NC(=O)c2ccc3c(c2)N(C)CCS3)CC1,87%,92.5% (inactive),87% (inactive),109% (inactive),92.2% (inactive),8.3% (inactive),83.9%,92.2%,-4.21% (inactive),4.92% (inactive)
Cc1ccc2[nH]c(=O)c(CN(Cc3ccc4c(c3)OCO4)Cc3nnnn3Cc3ccco3)cc2c1,102%,93% (inactive),102% (inactive),106% (inactive),88.9% (inactive),-3.68% (inactive),92.6%,88.9%,-2.99% (inactive),-3.49% (inactive)
CC(C)CN(C(=O)COC(=O)Cc1n[nH]c(=O)c2ccccc12)C1CCS(=O)(=O)C1 (stereo not given),97.5%,98.5% (inactive),97.5% (inactive),93.6% (inactive),90.1% (inactive),4.47% (inactive),85.7%,90.1%,-3.12% (inactive),-1.75% (inactive)
Fc1ccc(C(c2nnnn2Cc2ccco2)N2CCN(C3CCCCC3)CC2)cc1 (stereo not given),67%,86.5% (inactive),67% (inactive),92.5% (inactive),94.1% (inactive),5.67% (inactive),88.5%,94.1%,2% (inactive),21.9% (inactive)
Cc1cnc(C(=O)OCC(=O)Nc2ccc(Cl)cc2Cl)cn1,89.5%,100% (inactive),89.5% (inactive),90.5% (inactive),103% (inactive),16.4% (inactive),86.3%,103%,-8.49% (inactive),2.38% (inactive)
Cc1ccc(-n2ncc3c(=O)[nH]c(SCC(=O)N4CCN(c5ccccc5)CC4)nc32)cc1,86%,77% (inactive),86% (inactive),92.2% (inactive),76.3% (inactive),4.85% (inactive),71.5%,76.3%,-5.79% (inactive),-1.17% (inactive)
Cc1ccc(NC(=O)CSc2nnc(CNC(=O)c3c(F)cccc3Cl)o2)cc1,80%,98% (inactive),80% (inactive),98% (inactive),95.7% (inactive),-0.775% (inactive),96.5%,95.7%,-0.51% (inactive),-6.83% (inactive)
CCOC(=O)N1CCC2(O)CCCCC2C1c1ccc(F)cc1 (stereo not given),102%,125% (inactive),102% (inactive),91.3% (inactive),96.8% (inactive),8.28% (inactive),88.5%,96.8%,-3.33% (inactive),30.8% (active)
CN(Cc1ccccc1)C(=O)c1ccc2c(c1)OCO2,101%,97% (inactive),101% (inactive),88.2% (inactive),108% (inactive),17.7% (inactive),90.3%,108%,-2.53% (inactive),4.43% (inactive)
COC(=O)C(C)Oc1ccc2c3c(c(=O)oc2c1)CCCCC3 (stereo not given),90%,94.5% (inactive),90% (inactive),93.7% (inactive),103% (inactive),10.5% (inactive),92.8%,103%,1.05% (inactive),5.74% (inactive)
COc1ccc(N2CCN(CCCNC(=O)C3CCCN(S(=O)(=O)c4cnc[nH]4)C3)CC2)cc1 (stereo not given),95.5%,102% (inactive),95.5% (inactive),93.4% (inactive),103% (inactive),14% (inactive),89%,103%,-4% (inactive),-4.26% (inactive)
CCc1ccc2c(CN(CC)Cc3nc4ccccc4c(=O)[nH]3)cc(=O)oc2c1,86%,73.5% (inactive),86% (inactive),75.4% (inactive),67.9% (inactive),36.3% (inactive),31.7%,67.9%,-1.32% (inactive),-7.27% (inactive)
Cc1oc2cc(O)ccc2c(=O)c1-c1cnn(-c2ccccc2)c1,93.5%,90% (inactive),93.5% (inactive),85% (inactive),96.5% (inactive),-1.5% (inactive),98%,96.5%,-5.13% (inactive),13.3% (inactive)
CCOC(=O)c1ccccc1NC(=O)c1ccc(NS(C)(=O)=O)cc1,93.5%,83.5% (inactive),93.5% (inactive),97% (inactive),80.7% (inactive),-1.98% (inactive),82.7%,80.7%,-4.53% (inactive),-3.81% (inactive)
